Test results published in ChEMBL document CHEMBL1148903, “New decalin derivatives, eujavanoic acids A and B, from Eupenicillium javanicum” (2004).
Calls of active or inactive are those of the source. No cut-off for these calls is given here.

Legend:
[1] = tested on: Aspergillus fumigatus; test: Antifungal activity against Aspergillus fumigatus at 10 mg/disk after 48 hrs; format: functional
Outline: (§1)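 Paper disk diffusion assay against Aspergillus fumigatus on potato dextrose agar. Compound was applied per disk, and activity was recorded after 48 h incubation. Other assay conditions follow an earlier published method.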

[2] = tested on: Aspergillus fumigatus; test: Antifungal activity against Aspergillus fumigatus at 0.5 mg/disk after 48 hrs; format: functional; outline: as §1
[3] = tested on: Aspergillus fumigatus; test: Antifungal activity against Aspergillus fumigatus at 1 mg/disk after 48 hrs; format: functional; outline: as §1
[4] = tested on: Aspergillus fumigatus; test: Antifungal activity against Aspergillus fumigatus at 5 mg/disk after 48 hrs; format: functional; outline: as §1
[5] = tested on: Aspergillus fumigatus; test: Antifungal activity against Aspergillus fumigatus up to 100 ug/disk after 48 hrs; format: functional, organism-based; outline: as §1

SMILES: CC[C@H](C)C(=O)O[C@H]1CCC[C@@H]2C=C[C@H](C)[C@H](CC[C@@H](O)C[C@@H](O)CC(=O)[O-])[C@@H]12.[Na+]
- inhibition zone (IZ) [1]: 32 mm
- Activity [2]: inactive
- inhibition zone (IZ) [3]: 16 mm
- inhibition zone (IZ) [4]: 21 mm

SMILES: C[C@H]1C(=O)C=C2CCCC[C@@H]2[C@H]1CC[C@@H](O)C[C@@H](O)CC(=O)O
- Activity [5]: inactive

SMILES: C[C@H]1C=CC2=CCC[C@H](O)[C@@H]2[C@H]1CC[C@@H](O)C[C@@H](O)CC(=O)O
- Activity [5]: inactive

SMILES: C[C@@H]1[C@H](O)[C@@H](C)/C=C/C=C/C=C/C=C/C=C/C=C/C=C/[C@H](O[C@@H]2O[C@H](C)[C@@H](O)[C@H](N)[C@@H]2O)C[C@@H]2O[C@](O)(C[C@@H](O)C[C@@H](O)[C@H](O)CC[C@@H](O)C[C@@H](O)CC(=O)O[C@H]1C)C[C@H](O)[C@H]2C(=O)O [AMPHOTERICIN B]
- inhibition zone (IZ) [1]: 13 mm
- inhibition zone (IZ) [3]: 11 mm
- inhibition zone (IZ) [4]: 14 mm

SMILES: CCOC(=O)C[C@H](O)C[C@H](O)CC[C@@H]1[C@@H]2C(=CCC[C@@H]2OC(=O)[C@@H](C)CC)C=C[C@@H]1C
- Activity [1]: inactive
- Activity [2]: inactive
- Activity [3]: inactive
- Activity [4]: inactive

SMILES: CC[C@H](C)C(=O)O[C@H]1CCC[C@@H]2CC[C@H](C)[C@H](CC[C@@H](O)C[C@@H](O)CC(=O)[O-])[C@H]21.[Na+]
- inhibition zone (IZ) [1]: 22 mm
- Activity [2]: inactive
- inhibition zone (IZ) [4]: 18 mm

SMILES: C[C@@H]1[C@H](CC[C@@H](O)C[C@@H](O)CC(=O)O)[C@H]2CCCCC2=C[C@H]1O
- Activity [5]: inactive
